Experiments:
Heart [1] = assay: Biodistribution in heart of mouse EMT6 tumor bearing BALB/c mouse at 10 to 20 uCi after 5 mins; assay type: ADME, organism-based; settings: in vivo
In short: (§1)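 EMT-6 cells (5×10^5 in 100 µL PBS) implanted s.c. in scapular region of female Balb/c mice (~2 months, 17-22 g); studied 7-10 days later at ~0.2 cm3 tumor. 18F tracer 10-20 µCi in 100-150 µL saline via tail vein; ≥4 mice per time point; tissue removed at sacrifice, weighed, gamma-counted; %ID/g calculated.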

Blood [2] = assay: Biodistribution in blood of mouse EMT6 tumor bearing BALB/c mouse at 10 to 20 uCi after 30 mins; assay type: ADME, organism-based; settings: in vivo, 0.5 h; in short: as §1
[3] = Tumor to fat ratio of the drug in mouse EMT6 tumor bearing BALB/c mouse at 10 to 20 uCi after 2 hrs; assay type: ADME
In short: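 Tumor-bearing female Balb/c mice (EMT-6 s.c. allograft, ~0.2 cm3) given 10-20 µCi 18F tracer in saline i.v. via tail vein; ≥4 per group; killed 120 min later. Tissues weighed and gamma-counted; ratio = tumor %ID/g divided by that organ's %ID/g.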

Blood [4] = assay: Biodistribution in blood of mouse EMT6 tumor bearing BALB/c mouse at 10 to 20 uCi after 60 mins; assay type: ADME, organism-based; settings: in vivo, 1 h; in short: as §1
Adipose tissue [5] = assay: Biodistribution in fat of mouse EMT6 tumor bearing BALB/c mouse at 10 to 20 uCi after 120 mins; assay type: ADME, organism-based; settings: in vivo, 2 h; in short: as §1
Lung [6] = assay: Biodistribution in lung of mouse EMT6 tumor bearing BALB/c mouse at 10 to 20 uCi after 30 mins; assay type: ADME, organism-based; settings: in vivo, 0.5 h; in short: as §1
Heart [7] = assay: Biodistribution in heart of EMT6 tumor bearing BALB/c mouse at 10 to 20 uCi after 120 mins; assay type: ADME, organism-based; settings: in vivo, 2 h; in short: as §1
Muscle tissue [8] = assay: Biodistribution in muscle of mouse EMT6 tumor bearing BALB/c mouse at 10 to 20 uCi after 30 mins; assay type: ADME, organism-based; settings: in vivo, 0.5 h; in short: as §1
EMT6 [9] = assay: Biodistribution in tumor of mouse EMT6 tumor bearing BALB/c mouse at 10 to 20 uCi after 120 mins; assay type: ADME, organism-based; settings: emt6, 2 h; in short: as §1
Bone [10] = assay: Biodistribution in bone of mouse EMT6 tumor bearing BALB/c mouse at 10 to 20 uCi after 60 mins; assay type: ADME, organism-based, Bone element; settings: in vivo, 1 h; in short: as §1
Brain [11] = assay: Biodistribution in brain of mouse EMT6 tumor bearing BALB/c mouse at 10 to 20 uCi after 120 mins; assay type: ADME, organism-based; settings: in vivo, 2 h; in short: as §1
Kidney [12] = assay: Biodistribution in kidney of mouse EMT6 tumor bearing BALB/c mouse at 10 to 20 uCi after 30 mins; assay type: ADME, organism-based; settings: in vivo, 0.5 h; in short: as §1
Blood [13] = assay: Biodistribution in blood of mouse EMT6 tumor bearing BALB/c mouse at 10 to 20 uCi after 5 mins; assay type: ADME, organism-based; settings: in vivo; in short: as §1
Liver [14] = assay: Biodistribution in liver of mouse EMT6 tumor bearing BALB/c mouse at 10 to 20 uCi after 60 mins; assay type: ADME, organism-based; settings: in vivo, 1 h; in short: as §1
Liver [15] = assay: Biodistribution in liver of mouse EMT6 tumor bearing BALB/c mouse at 10 to 20 uCi after 120 mins; assay type: ADME, organism-based; settings: in vivo, 2 h; in short: as §1
Lung [16] = assay: Biodistribution in lung of mouse EMT6 tumor bearing BALB/c mouse at 10 to 20 uCi after 60 mins; assay type: ADME, organism-based; settings: in vivo, 1 h; in short: as §1
Muscle tissue [17] = assay: Biodistribution in muscle of mouse EMT6 tumor bearing BALB/c mouse at 10 to 20 uCi after 120 mins; assay type: ADME, organism-based; settings: in vivo, 2 h; in short: as §1
Liver [18] = assay: Biodistribution in liver of mouse EMT6 tumor bearing BALB/c mouse at 10 to 20 uCi after 5 mins; assay type: ADME, organism-based; settings: in vivo; in short: as §1
Lung [19] = assay: Biodistribution in lung of mouse EMT6 tumor bearing BALB/c mouse at 10 to 20 uCi after 5 mins; assay type: ADME, organism-based; settings: in vivo; in short: as §1
Kidney [20] = assay: Biodistribution in kidney of mouse EMT6 tumor bearing BALB/c mouse at 10 to 20 uCi after 60 mins; assay type: ADME, organism-based; settings: in vivo, 1 h; in short: as §1
Adipose tissue [21] = assay: Biodistribution in fat of mouse EMT6 tumor bearing BALB/c mouse at 10 to 20 uCi after 30 mins; assay type: ADME, organism-based; settings: in vivo, 0.5 h; in short: as §1
EMT6 [22] = assay: Biodistribution in tumor of EMT6 tumor bearing BALB/c mouse 10 to 20 uCi after 30 mins; assay type: ADME, organism-based; settings: emt6, 0.5 h; in short: as §1
Blood [23] = assay: Biodistribution in blood of mouse EMT6 tumor bearing BALB/c mouse at 10 to 20 uCi after 120 mins; assay type: ADME, organism-based; settings: in vivo, 2 h; in short: as §1
EMT6 [24] = assay: Biodistribution in tumor of mouse EMT6 tumor bearing BALB/c mouse at 10 to 20 uCi after 5 mins; assay type: ADME, organism-based; settings: emt6, 5 min; in short: as §1
Muscle tissue [25] = assay: Biodistribution in muscle of mouse EMT6 tumor bearing BALB/c mouse at 10 to 20 uCi after 60 mins; assay type: ADME, organism-based; settings: in vivo, 1 h; in short: as §1
Brain [26] = assay: Biodistribution in brain of EMT6 tumor bearing BALB/c mouse at 10 to 20 uCi after 30 mins; assay type: ADME, organism-based; settings: in vivo, 0.5 h; in short: as §1
Liver [27] = assay: Biodistribution in liver of mouse EMT6 tumor bearing BALB/c mouse at 10 to 20 uCi after 30 mins; assay type: ADME, organism-based; settings: in vivo, 0.5 h; in short: as §1
Adipose tissue [28] = assay: Biodistribution in fat of mouse EMT6 tumor bearing BALB/c mouse at 10 to 20 uCi after 5 mins; assay type: ADME, organism-based; settings: in vivo; in short: as §1
Bone [29] = assay: Biodistribution in bone of mouse EMT6 tumor bearing BALB/c mouse at 10 to 20 uCi after 5 mins; assay type: ADME, organism-based, Bone element; settings: in vivo; in short: as §1
Kidney [30] = assay: Biodistribution in kidney of mouse EMT6 tumor bearing BALB/c mouse at 10 to 20 uCi after 120 mins; assay type: ADME, organism-based; settings: in vivo, 2 h; in short: as §1
Bone [31] = assay: Biodistribution in bone of mouse EMT6 tumor bearing BALB/c mouse at 10 to 20 uCi after 120 mins; assay type: ADME, organism-based, Bone element; settings: in vivo, 2 h; in short: as §1
EMT6 [32] = assay: Biodistribution in tumor of mouse EMT6 tumor bearing BALB/c mouse at 10 to 20 uCi after 60 mins; assay type: ADME, organism-based; settings: emt6, 1 h; in short: as §1
Brain [33] = assay: Biodistribution in brain of EMT6 tumor bearing BALB/c mouse at 10 to 20 uCi after 5 mins; assay type: ADME, organism-based; settings: in vivo; in short: as §1
Bone [34] = assay: Biodistribution in bone of mouse EMT6 tumor bearing BALB/c mouse at 10 to 20 uCi after 30 mins; assay type: ADME, organism-based, Bone element; settings: in vivo, 0.5 h; in short: as §1
Kidney [35] = assay: Biodistribution in kidney of mouse EMT6 tumor bearing BALB/c mouse at 10 to 20 uCi after 5 mins; assay type: ADME, organism-based; settings: in vivo; in short: as §1
Lung [36] = assay: Biodistribution in lung of mouse EMT6 tumor bearing BALB/c mouse at 10 to 20 uCi after 120 mins; assay type: ADME, organism-based; settings: in vivo, 2 h; in short: as §1
Adipose tissue [37] = assay: Biodistribution in fat of mouse EMT6 tumor bearing BALB/c mouse at 10 to 20 uCi after 60 mins; assay type: ADME, organism-based; settings: in vivo, 1 h; in short: as §1
Brain [38] = assay: Biodistribution in brain of EMT6 tumor bearing BALB/c mouse at 10 to 20 uCi after 60 mins; assay type: ADME, organism-based; settings: in vivo, 1 h; in short: as §1
Heart [39] = assay: Biodistribution in heart of mouse EMT6 tumor bearing BALB/c mouse at 10 to 20 uCi after 60 mins; assay type: ADME, organism-based; settings: in vivo, 1 h; in short: as §1
Heart [40] = assay: Biodistribution in heart of mouse EMT6 tumor bearing BALB/c mouse at 10 to 20 uCi after 30 mins; assay type: ADME, organism-based; settings: in vivo, 0.5 h; in short: as §1
Muscle tissue [41] = assay: Biodistribution in muscle of EMT6 tumor bearing BALB/c mouse at 10 to 20 uCi after 5 mins; assay type: ADME, organism-based; settings: in vivo; in short: as §1
[42] = Displacement of [3H]DTG from sigma 2 receptor in rat liver membrane after 120 mins; assay type: cell membranes
In short: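 Rat liver membranes (~300 µg protein) incubated with ~5 nM [3H]DTG plus 1 µM (+)-pentazocine to mask σ1 sites, 120 min at room temperature; 10 µM haloperidol defines nonspecific binding; filtration and scintillation counting. One-site nonlinear regression IC50, converted to Ki by Cheng-Prusoff; mean ± SEM.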

[43] = Selectivity for rat liver sigma 2 receptor over guinea pig brain sigma 1 receptor

Structure (SMILES): COc1cc2c(cc1OC)CN(CCCCNC(=O)c1cc(Br)ccc1OCC[18F])CC2
- Drug uptake (Heart [1]): 3.74 % ID/g
- Drug uptake (Blood [2]): 2.81 % ID/g
- Ratio [3]: 6
- Drug uptake (Blood [4]): 1.69 % ID/g
- Drug uptake (Adipose tissue [5]): 0.15 % ID/g
- Drug uptake (Lung [6]): 3.08 % ID/g
- Drug uptake (Heart [7]): 0.4 % ID/g
- Drug uptake (Muscle tissue [8]): 0.98 % ID/g
- Drug uptake (EMT6 [9]): 0.96 % ID/g
- Drug uptake (Bone [10]): 1.12 % ID/g
- Drug uptake (Brain [11]): 0.2 % ID/g
- Drug uptake (Kidney [12]): 17.55 % ID/g
- Drug uptake (Blood [13]): 3.57 % ID/g
- Drug uptake (Liver [14]): 5.69 % ID/g
- Drug uptake (Liver [15]): 2.3 % ID/g
- Drug uptake (Lung [16]): 1.6 % ID/g
- Drug uptake (Muscle tissue [17]): 0.28 % ID/g
- Drug uptake (Liver [18]): 32.6 % ID/g
- Drug uptake (Lung [19]): 12.08 % ID/g
- Drug uptake (Kidney [20]): 6.92 % ID/g
- Drug uptake (Adipose tissue [21]): 0.96 % ID/g
- Drug uptake (EMT6 [22]): 2.59 % ID/g
- Drug uptake (Blood [23]): 0.52 % ID/g
- Drug uptake (EMT6 [24]): 3.28 % ID/g
- Drug uptake (Muscle tissue [25]): 0.58 % ID/g
- Drug uptake (Brain [26]): 0.4 % ID/g
- Drug uptake (Liver [27]): 13.12 % ID/g
- Drug uptake (Adipose tissue [28]): 2.85 % ID/g
- Drug uptake (Bone [29]): 2.9 % ID/g
- Drug uptake (Kidney [30]): 1.12 % ID/g
- Drug uptake (Bone [31]): 1.28 % ID/g
- Drug uptake (EMT6 [32]): 2.09 % ID/g
- Drug uptake (Brain [33]): 1.09 % ID/g
- Drug uptake (Bone [34]): 1.17 % ID/g
- Drug uptake (Kidney [35]): 42.94 % ID/g
- Drug uptake (Lung [36]): 0.51 % ID/g
- Drug uptake (Adipose tissue [37]): 0.38 % ID/g
- Drug uptake (Brain [38]): 0.32 % ID/g
- Drug uptake (Heart [39]): 1.04 % ID/g
- Drug uptake (Heart [40]): 1.55 % ID/g
- Drug uptake (Muscle tissue [41]): 1.95 % ID/g

Structure (SMILES): COc1cc2c(cc1OC)CN(CCCCNC(=O)c1cc(Br)ccc1OCCF)CC2
- Ki [42]: 0.65 nM
- Ratio Ki [43]: 1660

Structure (SMILES): COc1cc2c(cc1OC)CN(CCNC(=O)c1cc(C)ccc1OCCF)CC2
- Ki [42]: 102 nM
- Ratio Ki [43]: 222

Structure (SMILES): COc1cc2c(cc1OC)CN(CCCCNC(=O)c1cc(C)ccc1OCCF)CC2
- Ki [42]: 6.95 nM
- Ratio Ki [43]: 48
